Data taken from ChEMBL document CHEMBL5724801, “EUbOPEN Chemogenomics Library - Multiplex” (2024).
Where “and” joins values, the source holds several entries; their conditions need not be identical. Identical values can stand only once.

Columns and labels:
Assay type in all cases: toxicity, cell-based
Fibroblast = assay: Multiplex assay against human fibroblast
In short: (§1)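 Per cents of healthy-nucleus cells form the tubulin, mitochondrial-mass and membrane-permeability phenotype values. Live cells were stained at seeding with Hoechst33342, BioTracker Green Microtubule Cytoskeleton Dye, MitoTracker Red and Annexin V Alexa Fluor 680. After compound addition they were imaged on a CQ1 microscope at 37°C and 5% CO2, and CellPathfinder machine-learning gating split them into Hoechst high-intensity objects or normal cells, normal cells into healthy, pyknosed or fragmented nuclei, and pyknosed cells into mitotic or apoptotic.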

HEK-293T = assay: Multiplex assay against HEK293T; conditions: human; in short: as §1
U2OS = assay: Multiplex assay against U2OS; conditions: human; in short: as §1
[1] = 12 h, 1 µM, compound concentration 1 uM
[2] = 12 h, 10 µM, compound concentration 10 uM
[3] = 24 h, 1 µM, compound concentration 1 uM
[4] = 24 h, 10 µM, compound concentration 10 uM
[5] = 48 h, 1 µM, compound concentration 1 uM
[6] = 48 h, 10 µM, compound concentration 10 uM

COc1ccccc1N1CCN(CCCCNC(=O)c2ccc3ccccc3c2)CC1.Cl
Population Apoptotic (%) (Fibroblast; [1]): 52% and 40% | Population Fragmented Nuclei (%) (Fibroblast; [1]): 19% and 20% | Population Healthy Nuclei (%) (Fibroblast; [1]): 68% and 63% | Population Mitotic Cells (%) (Fibroblast; [1]): 47% and 59% | Population Normal (%) (Fibroblast; [1]): 95% and 96% | Population Tubulin-Different-Phenotype (%) (Fibroblast; [1]): 35% and 42% | Total Cell Count (Fibroblast; [1]): 194 and 148 | Population Apoptotic (%) (Fibroblast; [2]): 58% and 39% | Population Fragmented Nuclei (%) (Fibroblast; [2]): 32% and 40% | Population Healthy Nuclei (%) (Fibroblast; [2]): 52% and 34% | Population Mitotic Cells (%) (Fibroblast; [2]): 41% and 60% | Population Normal (%) (Fibroblast; [2]): 96% and 89% | Population Tubulin-Different-Phenotype (%) (Fibroblast; [2]): 79% and 90% | Total Cell Count (Fibroblast; [2]): 194 and 144 | Population Apoptotic (%) (Fibroblast; [3]): 39% and 60% | Population Fragmented Nuclei (%) (Fibroblast; [3]): 14% and 26% | Population Healthy Nuclei (%) (Fibroblast; [3]): 73% and 60% | Population Mitotic Cells (%) (Fibroblast; [3]): 60% and 40% | Population Normal (%) (Fibroblast; [3]): 98% and 96% | Population Tubulin-Different-Phenotype (%) (Fibroblast; [3]): 31% and 40% | Total Cell Count (Fibroblast; [3]): 193 and 156 | Population Apoptotic (%) (Fibroblast; [4]): 66% and 69% | Population Fragmented Nuclei (%) (Fibroblast; [4]): 32% and 41% | Population Healthy Nuclei (%) (Fibroblast; [4]): 56% and 41% | Population Mitotic Cells (%) (Fibroblast; [4]): 33% and 30% | Population Normal (%) (Fibroblast; [4]): 95% and 91% | Population Tubulin-Different-Phenotype (%) (Fibroblast; [4]): 85% and 81% | Total Cell Count (Fibroblast; [4]): 206 and 154 | Population Apoptotic (%) (Fibroblast; [5]): 42% and 29% | Population Fragmented Nuclei (%) (Fibroblast; [5]): 21% and 34% | Population Healthy Nuclei (%) (Fibroblast; [5]): 70% and 54% | Population Mitotic Cells (%) (Fibroblast; [5]): 57% and 70% | Population Normal (%) (Fibroblast; [5]): 96% and 95% | Population Tubulin-Different-Phenotype (%) (Fibroblast; [5]): 38% and 39% | Total Cell Count (Fibroblast; [5]): 199 and 167 | Population Apoptotic (%) (Fibroblast; [6]): 73% and 75% | Population Fragmented Nuclei (%) (Fibroblast; [6]): 33% and 38% | Population Healthy Nuclei (%) (Fibroblast; [6]): 57% and 56% | Population Mitotic Cells (%) (Fibroblast; [6]): 26% and 25% | Population Tubulin-Different-Phenotype (%) (Fibroblast; [6]): 89% and 82% | Total Cell Count (Fibroblast; [6]): 224 and 168 | Population Apoptotic (%) (HEK-293T; [1]): 45% and 36% | Population Fragmented Nuclei (%) (HEK-293T; [1]): 7% and 6% | Population Healthy Nuclei (%) (HEK-293T; [1]): 81% and 79% | Population Hoechst High Intensity Objects (%) (HEK-293T; [1]): 6% and 5% | Population Mitochondria Different-Phenotype (%) (HEK-293T; [1]): 53% and 76% | Population Mitotic Cells (%) (HEK-293T; [1]): 54% and 63% | Population Normal (%) (HEK-293T; [1]): 93% and 94% | Population Tubulin-Different-Phenotype (%) (HEK-293T; [1]): 41% and 35% | Total Cell Count (HEK-293T; [1]): 430 and 354 | Population Apoptotic (%) (HEK-293T; [2]): 71% and 70% | Population Fragmented Nuclei (%) (HEK-293T; [2]): 4% and 7% | Population Healthy Nuclei (%) (HEK-293T; [2]): 69% and 75% | Population Hoechst High Intensity Objects (%) (HEK-293T; [2]): 16% and 15% | Population Mitochondria Different-Phenotype (%) (HEK-293T; [2]): 90% and 93% | Population Mitotic Cells (%) (HEK-293T; [2]): 28% and 29% | Population Normal (%) (HEK-293T; [2]): 83% and 84% | Population Tubulin-Different-Phenotype (%) (HEK-293T; [2]): 75% and 72% | Total Cell Count (HEK-293T; [2]): 321 and 256 | Population Apoptotic (%) (HEK-293T; [3]): 27% and 36% | Population Fragmented Nuclei (%) (HEK-293T; [3]): 8% and 7% | Population Healthy Nuclei (%) (HEK-293T; [3]): 78% and 82% | Population Hoechst High Intensity Objects (%) (HEK-293T; [3]): 6% | Population Mitochondria Different-Phenotype (%) (HEK-293T; [3]): 38% and 62% | Population Mitotic Cells (%) (HEK-293T; [3]): 72% and 63% | Population Normal (%) (HEK-293T; [3]): 93% | Population Tubulin-Different-Phenotype (%) (HEK-293T; [3]): 32% and 26% | Total Cell Count (HEK-293T; [3]): 561 and 444 | Population Apoptotic (%) (HEK-293T; [4]): 56% and 60% | Population Fragmented Nuclei (%) (HEK-293T; [4]): 7% and 10% | Population Healthy Nuclei (%) (HEK-293T; [4]): 74% and 69% | Population Hoechst High Intensity Objects (%) (HEK-293T; [4]): 13% and 17% | Population Mitochondria Different-Phenotype (%) (HEK-293T; [4]): 96% and 94% | Population Mitotic Cells (%) (HEK-293T; [4]): 43% and 39% | Population Normal (%) (HEK-293T; [4]): 86% and 82% | Population Tubulin-Different-Phenotype (%) (HEK-293T; [4]): 87% and 66% | Total Cell Count (HEK-293T; [4]): 393 and 276 | Population Apoptotic (%) (HEK-293T; [5]): 20% and 46% | Population Healthy Nuclei (%) (HEK-293T; [5]): 81% and 78% | Population Hoechst High Intensity Objects (%) (HEK-293T; [5]): 3% and 5% | Population Mitochondria Different-Phenotype (%) (HEK-293T; [5]): 34% and 37% | Population Mitotic Cells (%) (HEK-293T; [5]): 79% and 53% | Population Normal (%) (HEK-293T; [5]): 96% and 94% | Population Tubulin-Different-Phenotype (%) (HEK-293T; [5]): 20% and 22% | Total Cell Count (HEK-293T; [5]): 841 and 635 | Population Apoptotic (%) (HEK-293T; [6]): 60% and 78% | Population Fragmented Nuclei (%) (HEK-293T; [6]): 8% | Population Healthy Nuclei (%) (HEK-293T; [6]): 77% and 78% | Population Hoechst High Intensity Objects (%) (HEK-293T; [6]): 8% and 10% | Population Mitochondria Different-Phenotype (%) (HEK-293T; [6]): 88% and 92% | Population Mitotic Cells (%) (HEK-293T; [6]): 40% and 21% | Population Normal (%) (HEK-293T; [6]): 91% and 89% | Population Tubulin-Different-Phenotype (%) (HEK-293T; [6]): 73% and 71% | Total Cell Count (HEK-293T; [6]): 519 and 329 | Population Apoptotic (%) (U2OS; [1]): 68% and 42% | Population Fragmented Nuclei (%) (U2OS; [1]): 18% and 17% | Population Healthy Nuclei (%) (U2OS; [1]): 69% and 75% | Population Mitochondria Different-Phenotype (%) (U2OS; [1]): 8% and 15% | Population Mitotic Cells (%) (U2OS; [1]): 31% and 57% | Population Normal (%) (U2OS; [1]): 95% and 97% | Total Cell Count (U2OS; [1]): 243 and 99 | Population Apoptotic (%) (U2OS; [2]): 78% and 65% | Population Fragmented Nuclei (%) (U2OS; [2]): 30% and 17% | Population Healthy Nuclei (%) (U2OS; [2]): 39% and 51% | Population Mitochondria Different-Phenotype (%) (U2OS; [2]): 80% and 94% | Population Mitotic Cells (%) (U2OS; [2]): 21% and 34% | Population Normal (%) (U2OS; [2]): 91% and 93% | Population Pyknosed Nuclei (%) (U2OS; [2]): 30% | Total Cell Count (U2OS; [2]): 222 and 111 | Population Apoptotic (%) (U2OS; [3]): 78% and 80% | Population Fragmented Nuclei (%) (U2OS; [3]): 18% and 21% | Population Healthy Nuclei (%) (U2OS; [3]): 68% | Population Mitochondria Different-Phenotype (%) (U2OS; [3]): 9% and 11% | Population Mitotic Cells (%) (U2OS; [3]): 21% and 20% | Population Normal (%) (U2OS; [3]): 96% and 98% | Population Pyknosed Nuclei (%) (U2OS; [3]): 9% | Total Cell Count (U2OS; [3]): 262 and 103 | Population Apoptotic (%) (U2OS; [4]): 90% and 100% | Population Fragmented Nuclei (%) (U2OS; [4]): 35% and 19% | Population Healthy Nuclei (%) (U2OS; [4]): 32% and 61% | Population Mitochondria Different-Phenotype (%) (U2OS; [4]): 78% and 93% | Population Mitotic Cells (%) (U2OS; [4]): 10% and 0% | Population Normal (%) (U2OS; [4]): 93% | Population Pyknosed Nuclei (%) (U2OS; [4]): 31% | Total Cell Count (U2OS; [4]): 234 and 125 | Population Apoptotic (%) (U2OS; [5]): 72% and 88% | Population Fragmented Nuclei (%) (U2OS; [5]): 19% and 17% | Population Healthy Nuclei (%) (U2OS; [5]): 71% and 64% | Population Mitochondria Different-Phenotype (%) (U2OS; [5]): 3% | Population Mitotic Cells (%) (U2OS; [5]): 27% and 12% | Population Normal (%) (U2OS; [5]): 95% and 96% | Population Pyknosed Nuclei (%) (U2OS; [5]): 9% | Total Cell Count (U2OS; [5]): 362 and 144 | Population Apoptotic (%) (U2OS; [6]): 93% and 86% | Population Fragmented Nuclei (%) (U2OS; [6]): 38% and 23% | Population Healthy Nuclei (%) (U2OS; [6]): 27% and 37% | Population Mitochondria Different-Phenotype (%) (U2OS; [6]): 69% and 77% | Population Mitotic Cells (%) (U2OS; [6]): 6% and 13% | Population Normal (%) (U2OS; [6]): 91% and 87% | Population Pyknosed Nuclei (%) (U2OS; [6]): 34% and 39% | Total Cell Count (U2OS; [6]): 256 and 111
